Most compounds without a hit are left out; they make up all but 1.8% or so of the library.
LMPTP inh – LMPTP (human) inhibition | AID 651560 | inhibition, % at 20 µM | 360,000 tested, 0.22% active | P24666 | recombinant LMPTP-A, OMFP fluorogenic substrate, fluorescence intensity;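 active = compounds that cut the enzyme signal by at least half of the control window in the single-dose screen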;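 also: plate controls were DMSO wells with enzyme plus substrate for no effect and substrate without enzyme for full effect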
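Assay system: LMPTP-A, protein tyrosine phosphatase of low molecular weight / Medium: pH 6.0 Bis-Tris buffer with DTT and Triton X-100 / Schedule: 50 min enzyme reaction at room temperature, protected from light / Measured by: endpoint fluorescence intensity from OMFP dephosphorylation / Read-out basis: % inhibition relative to no-enzyme and uninhibited control wells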
DNMT1 inh – inhibitors of human DNMT1; P26358; DNMT1 molecular beacon, Hinp1I cleavage, fluorescence; inhibition (reported as % activation of signal), % at 10 µM; 360,000 tested, 0.83% active; AID 588458; in the data active = inhibition above about 50%
Scp-1 inhibitor – blocks human Scp-1 phosphatase activity. Recombinant Scp1, phosphopeptide, malachite green phosphate absorbance. inhibition, % at 20 µM. 340,000 tested, 0.88% active. AID 493091;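 active = inhibition above about 50% at 20 µM, limit read from the data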;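 also: plate controls were DMSO wells with enzyme for no effect and wells lacking enzyme for full effect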
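Test system: SCP-1 phosphatase catalytic domain, residues 76-261; measured by: colorimetric phosphate reagent with accelerator and stabiliser, absorbance at 630 nm; timing: enzyme reaction 45 min at room temperature, colour 5 min, stabilisation 30 min; also added: Phosphorylated 17-residue peptide substrate; compound dosing: one concentration, 20 µM, with 1.0% DMSO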
STEP block – STEP (human) phosphatase inhibition | P54829 | recombinant STEP, OMFP fluorogenic substrate, fluorescence | inhibition, % at 20 µM | 360,000 tested, 0.25% active | AID 588621;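 active = inhibition at 20 µM, scaled per plate between control wells, above about 37%, limit read from the data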;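 also: 0% = DMSO with enzyme and substrate and 100% = substrate only without enzyme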
Target sequence (P54829 whole entry, looked up): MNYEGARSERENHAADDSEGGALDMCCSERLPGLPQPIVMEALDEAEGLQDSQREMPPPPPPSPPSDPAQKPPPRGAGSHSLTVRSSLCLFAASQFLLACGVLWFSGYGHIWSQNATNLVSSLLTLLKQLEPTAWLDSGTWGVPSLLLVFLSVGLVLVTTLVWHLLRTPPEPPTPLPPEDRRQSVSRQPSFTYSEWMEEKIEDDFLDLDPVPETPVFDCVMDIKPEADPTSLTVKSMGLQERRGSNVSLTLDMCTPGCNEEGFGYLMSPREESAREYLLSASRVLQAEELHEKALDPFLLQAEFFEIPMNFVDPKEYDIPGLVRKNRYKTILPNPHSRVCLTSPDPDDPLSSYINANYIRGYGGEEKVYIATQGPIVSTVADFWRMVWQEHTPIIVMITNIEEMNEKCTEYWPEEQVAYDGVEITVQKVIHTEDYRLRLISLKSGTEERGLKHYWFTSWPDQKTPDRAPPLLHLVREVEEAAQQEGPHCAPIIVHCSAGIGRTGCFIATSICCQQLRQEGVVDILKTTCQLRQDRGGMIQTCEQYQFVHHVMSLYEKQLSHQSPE
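Material: STEP (striatal-enriched tyrosine phosphatase) enzyme, cell-free | Medium: 50 mM Bis-Tris pH 6.0 with 2.5 mM DTT and 0.005% Tween 20 | Read-out: Percent inhibition scaled to no-enzyme and uninhibited-enzyme controls, plate-pattern corrected | Signal: Fluorescence read at 480 nm ex / 540 nm em | Times: 20 min reaction, room temperature, in the dark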
HKDC1 inh – inhibitors of human hexokinase HKDC1; Q2TB90; recombinant HKDC1, G6PDH/diaphorase resazurin coupled fluorescence; inhibition, % at 20 µM; 340,000 tested, 0.16% active; AID 493160;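 active = inhibition above about 35% when tested at 20 µM, limit read from the data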;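 also: plate controls were DMSO wells with enzyme for no effect and DMSO wells lacking enzyme for full effect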
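System: Recombinant HKDC1 hexokinase | Amount: HKDC1 at 5 µg/mL | Reagent: Glucose with 1 mM ATP | Doses: Single 20 µM dose | Incubation: Reaction time 90 min, room temperature, protected from light | Signal: Coupled resazurin fluorescence, excitation 525 nm, emission 613 nm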
SUMO1 PPI mod – alters human SUMO1 binding to SIM partners | 360,000 tested, 0.33% active | inhibition, % at 20 µM | P63165 | SUMO1 binding to a labelled peptide, TR-FRET, 1 h | AID 602429; in the data active = inhibition above about 37%
An asterisk follows results filed as active; . = no result given.

SMILES	LMPTP inh	DNMT1 inh	Scp-1 inhibitor	STEP block	HKDC1 inh	SUMO1 PPI mod
O=C(CN1CCN(c2ccccc2F)CC1)c1ccc2cc[nH]c2c1	67.3*	-18.7	2.4	1.8	4.8	-0.5
Cc1sc2nc(CSC(C)C(=O)Nc3ccc(C(N)=O)cc3)[nH]c(=O)c2c1C (centres undefined)	-1.1	-2.9	-12.4	-3.8	8.8	2.6
Cc1ccc2nc(SCC(=O)Nc3ccc(Cl)cc3)nc(=O)n2c1	-0.3	-1.3	-6.6	2.8	0.7	86.2*
Cc1cccc(N2CCN(C(C(=O)NCc3ccccc3)c3ccc(F)cc3)CC2)c1C (centres undefined)	4.0	.	.	.	.	-2.9
COc1ccc(C(=O)Nc2ccccc2C(=O)NC(Cc2ccc(O)cc2)C(=O)NNC(=O)c2ccc(C)cc2)cc1 (centres undefined)	10.6	-8.3	-7.4	3.6	-13.5	77.9*
N#Cc1cccc(NC(=O)CSc2ccc3c4c(cccc24)C(=O)c2ccccc2-3)c1	27.1	82.2*	41.8	-8.8	10.8	-14.5
CCc1ccc(C=C2SC(=S)N(CCCC(=O)Nc3ccc(C(=O)O)cc3)C2=O)cc1	59.2*	2.0	.	1.0	.	-13.2
O=C(COC(=O)c1ccc(F)cc1F)Nc1cc(S(=O)(=O)N2CCOCC2)ccc1Cl	0.7	-1.7	-6.9	-1.6	-0.9	1.5
Cc1cnc(CNC(=O)c2csc([C@@H]3C[C@H](O)[C@@H](CO)O3)n2)cn1	0.1	0.0	.	-0.8	.	-0.6
CC(C)c1ccc(NC(=O)C2(C)Cc3c(-c4ccc5c(c4)OCO5)ccnc3O2)cc1 (centres undefined)	4.9	-2.1	.	-1.5	.	-2.8
CC(OC(=O)c1ccccn1)C(=O)Nc1ccc2c(c1)OCCO2 (centres undefined)	-1.0	2.3	-1.4	1.2	-2.0	3.9
Cc1cc2cc(C)c(NCCNC(=O)c3ccccc3F)nc2cc1C	0.4	-1.3	-3.1	-1.0	-8.0	-0.1
CCOc1ccc(N2CC(C(=O)Nc3cccc(S(=O)(=O)N4CCCCC4)c3)CC2=O)cc1 (centres undefined)	1.0	-4.6	-6.0	-1.2	-4.3	3.9
Cc1cc(NC(=O)c2ccccc2)nc2c1c(=O)oc1ccccc12	2.4	1.1	-14.6	2.0	1.0	52.1*
CSc1nnc(C)c(/C=C/NOCc2cccc(F)c2)n1	-1.2	-12.5	-6.7	1.6	10.4	2.2
OCCNc1c2ccccc2nc2ccccc12	19.1	58.9*	-8.3	6.0	0.3	-17.3
COCCNc1nc(NCc2cccc(OC)c2OC)c2sccc2n1	62.2*	-3.9	.	-2.4	.	5.3
CCOC(=O)c1c(C)[nH]c(C)c1C(=O)COC(=O)Cc1n[nH]c(=O)c2ccccc12	-1.4	2.7	-2.8	-2.1	4.8	2.2
COc1ccc(C(=O)N/N=C(\C)c2ccc(NC(=O)Cc3ccccc3)cc2)c(OC)c1	0.2	5.0	-1.8	0.9	-1.8	46.5*
Cc1cccc(NCc2ccc(N(C)C)cc2)n1	-0.4	60.4*	-5.0	-1.8	-3.0	-1.2
